{"source": "ChEMBL document CHEMBL3872205", "about": "“Design, synthesis and evaluation of novel potent angiotensin II receptor 1 antagonists” (Eur J Med Chem, 2016)", "key": {"[1]": {"assay": "Displacement of 125I-Ang2 from AT1 receptor in SPF Sprague-Dawley rat vascular smooth muscle cell membranes after 150 mins by gamma counting method", "how_it_was_run": "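Primary aortic VSMCs from SPF Sprague-Dawley rats, obtained by explant culture in DMEM/10% FBS and identified by SM α-actin staining; passages 3–6. Whole cells (10^6/well) incubated with 125I-Ang II (diluted to 0.2 nM) and compound at final 10^-12–10^-6 M, 4 °C for 150 min. Washed, lysed in 0.1 M NaOH, γ-counted. IC50 from nonlinear fit of competition curves.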"}, "[2]": {"assay": "AUC (0 to infinity) in Wistar rat plasma at 15 mg/kg, po by HPLC analysis", "format": "ADME, organism-based", "parameters": "dose 15 mg/kg, route oral, time infinity", "how_it_was_run": "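Male Wistar rats (180 ± 20 g, n = 6 per group) got one oral dose. Heparinized blood was taken by retro-orbital puncture before dosing and at 0.5–72 h. Plasma was spun at 4000 × g, 4 °C, 10 min, spiked with internal standard and protein-precipitated with acetonitrile. Analysis was reverse-phase C18 HPLC (0.02 mol/L KH2PO4 55%/acetonitrile 45%, 1.0 mL/min). Calibration used 0.1–10 µg/mL, peak-height ratio, weighting concentration^-2.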"}, "[3]": {"assay": "MRT (0 to infinity) in Wistar rat plasma at 15 mg/kg, po by HPLC analysis", "format": "ADME, organism-based", "how_it_was_run": "(§1)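 Male Wistar rats (180 ± 20 g), 6 per dose group, each given a single oral dose. Blood was drawn by retro-orbital puncture into heparin at predose and at 0.5, 1, 2, 4, 6, 8, 12, 24, 48 and 72 h, then spun at 4000 × g and 4 °C. Plasma with internal standard was acetonitrile-precipitated, filtered and run on reverse-phase C18 HPLC (0.02 mol/L KH2PO4 55% / acetonitrile 45%, 1.0 mL/min). Calibration standards were 0.1–10 µg/mL, fitted by peak-height ratio with 1/conc² weighting.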"}, "[4]": {"assay": "MRT (0 to infinity) in Wistar rat plasma at 30 mg/kg, po by HPLC analysis", "format": "ADME, organism-based", "how_it_was_run": "as §1"}, "[5]": {"assay": "Half life in Wistar rat plasma at 30 mg/kg, po by HPLC analysis", "format": "ADME, organism-based"}, "[6]": {"assay": "Cmax in Wistar rat plasma at 30 mg/kg, po by HPLC analysis", "format": "ADME, organism-based", "parameters": "dose 30 mg/kg, route oral"}, "[7]": {"assay": "AUC (0 to infinity) in Wistar rat Heart at 15 mg/kg, po by HPLC analysis", "format": "ADME, organism-based", "parameters": "dose 15 mg/kg, time infinity, route oral", "how_it_was_run": "(§2)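 Wistar rats (180 ± 20 g) were dosed orally at 10, 15 or 30 mg/kg. Heart, liver, spleen, lung, kidney and brain were collected at 0–72 h (n = 6 per point). Tissue was rinsed, blotted and homogenized in saline (0.25 g/1 mL), then spun at 10,000 × g. Supernatant was methanol-extracted, dried under nitrogen at 50 °C, reconstituted in methanol and run on C18 HPLC (acetonitrile 60%/water 40%, 1.0 mL/min).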"}, "[8]": {"assay": "Cmax in Wistar rat heart at 10 mg/kg, po by HPLC analysis", "format": "ADME, organism-based", "parameters": "dose 10 mg/kg, route oral", "how_it_was_run": "(§3)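 Tissue distribution in male Wistar rats given oral 10, 15 or 30 mg/kg; heart, liver, spleen, lung, kidney and brain collected predose and 0.5–72 h post-dose (n = 6 per time). Tissue rinsed in saline, homogenised 0.25 g/1 mL saline, methanol extraction, dried under nitrogen, reconstituted in methanol. Analysis by reverse-phase C18 HPLC, acetonitrile/water 60:40, 1.0 mL/min, ambient temperature.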"}, "[9]": {"assay": "AUC (0 to 72 hrs) in Wistar rat liver at 15 mg/kg, po by HPLC analysis", "format": "ADME, organism-based", "parameters": "dose 15 mg/kg, time < 72 hr, route oral", "how_it_was_run": "as §2"}, "[10]": {"assay": "AUC (0 to infinity) in Wistar rat liver at 10 mg/kg, po by HPLC analysis", "format": "ADME, organism-based", "parameters": "dose 10 mg/kg, route oral, time infinity", "how_it_was_run": "as §2"}, "[11]": {"assay": "MRT (0 to infinity) in Wistar rat liver at 30 mg/kg, po by HPLC analysis", "format": "ADME, organism-based", "how_it_was_run": "(§4)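 Male Wistar rats (180 ± 20 g) received a single oral dose of 10, 15 or 30 mg/kg. Tissues were collected at 0, 0.5, 1, 2, 4, 6, 8, 12, 24, 48 and 72 h (n = 6 per point). Samples of 0.25 g were rinsed, then homogenized in saline (0.25 g/1 mL) and centrifuged at 10,000 × g. Supernatant was methanol-extracted, dried under nitrogen at 50 °C and reconstituted in methanol. Analysis was by C18 HPLC (acetonitrile 60% / water 40%, 1.0 mL/min).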"}, "[12]": {"assay": "Cmax in Wistar rat liver at 30 mg/kg, po by HPLC analysis", "format": "ADME, organism-based", "parameters": "dose 30 mg/kg, route oral", "how_it_was_run": "as §3"}, "[13]": {"assay": "AUC (0 to infinity) in Wistar rat spleen at 30 mg/kg, po by HPLC analysis", "format": "ADME, organism-based", "parameters": "dose 30 mg/kg, route oral, time infinity", "how_it_was_run": "as §2"}, "[14]": {"assay": "MRT (0 to 72 hrs) in Wistar rat spleen at 30 mg/kg, po by HPLC analysis", "format": "ADME, organism-based", "how_it_was_run": "as §4"}, "[15]": {"assay": "AUC (0 to 72 hrs) in Wistar rat lung at 10 mg/kg, po by HPLC analysis", "format": "ADME, organism-based", "parameters": "time < 72 hr, dose 10 mg/kg, route oral", "how_it_was_run": "as §2"}, "[16]": {"assay": "AUC (0 to infinity) in Wistar rat lung at 15 mg/kg, po by HPLC analysis", "format": "ADME, organism-based", "parameters": "dose 15 mg/kg, route oral, time infinity", "how_it_was_run": "as §2"}, "[17]": {"assay": "AUC (0 to infinity) in Wistar rat lung at 30 mg/kg, po by HPLC analysis", "format": "ADME, organism-based", "parameters": "dose 30 mg/kg, route oral, time infinity", "how_it_was_run": "as §2"}, "[18]": {"assay": "MRT (0 to 72 hrs) in Wistar rat lung at 10 mg/kg, po by HPLC analysis", "format": "ADME, organism-based", "how_it_was_run": "as §4"}, "[19]": {"assay": "MRT (0 to infinity) in Wistar rat lung at 30 mg/kg, po by HPLC analysis", "format": "ADME, organism-based", "how_it_was_run": "as §4"}, "[20]": {"assay": "Tmax in Wistar rat lung at 30 mg/kg, po by HPLC analysis", "format": "ADME, organism-based", "how_it_was_run": "as §4"}, "[21]": {"assay": "Cmax in Wistar rat lung at 10 mg/kg, po by HPLC analysis", "format": "ADME, organism-based", "parameters": "dose 10 mg/kg, route oral", "how_it_was_run": "as §3"}, "[22]": {"assay": "MRT (0 to 72 hrs) in Wistar rat kidney at 10 mg/kg, po by HPLC analysis", "format": "ADME, organism-based", "how_it_was_run": "as §3"}, "[23]": {"assay": "MRT (0 to 72 hrs) in Wistar rat kidney at 30 mg/kg, po by HPLC analysis", "format": "ADME, organism-based", "how_it_was_run": "as §3"}, "[24]": {"assay": "MRT (0 to infinity) in Wistar rat kidney at 10 mg/kg, po by HPLC analysis", "format": "ADME, organism-based", "how_it_was_run": "as §4"}, "[25]": {"assay": "Half life in Wistar rat kidney at 15 mg/kg, po by HPLC analysis", "format": "ADME, organism-based", "how_it_was_run": "as §3"}, "[26]": {"assay": "Cmax in Wistar rat kidney at 10 mg/kg, po by HPLC analysis", "format": "ADME, organism-based", "parameters": "dose 10 mg/kg, route oral", "how_it_was_run": "as §3"}, "[27]": {"assay": "MRT (0 to 72 hrs) in Wistar rat brain at 30 mg/kg, po by HPLC analysis", "format": "ADME, organism-based", "how_it_was_run": "as §3"}, "[28]": {"assay": "MRT (0 to infinity) in Wistar rat brain at 15 mg/kg, po by HPLC analysis", "format": "ADME, organism-based", "how_it_was_run": "as §4"}, "[29]": {"assay": "Tmax in Wistar rat brain at 30 mg/kg, po by HPLC analysis", "format": "ADME, organism-based", "how_it_was_run": "as §4"}, "[30]": {"assay": "Cmax in Wistar rat brain at 10 mg/kg, po by HPLC analysis", "format": "ADME, organism-based", "parameters": "dose 10 mg/kg, route oral", "how_it_was_run": "as §2"}, "[31]": {"assay": "Toxicity in ICR mouse assessed as mortality at 1875 mg/kg, ig after 2 weeks", "format": "organism-based", "settings": "in vivo, po"}, "[32]": {"assay": "Toxicity in ig dosed ICR mouse assessed as mortality after 2 weeks", "format": "organism-based", "settings": "in vivo, po"}}}
{"smiles": "CCCCC1=NC2(CCCC2)C(=O)N1Cc1ccc2c(ccn2-c2ccccc2-c2nnn[nH]2)c1", "values": [{"measurement": "IC50", "setting": "[1]", "result": 1.26, "unit": "nM"}, {"measurement": "Ki", "setting": "[1]", "result": 0.91, "unit": "nM"}, {"measurement": "AUC(0-inf)", "setting": "[2]", "result": 26.1, "unit": "µg·h/mL"}, {"measurement": "MRT inf", "setting": "[3]", "result": 13.7, "unit": "h"}, {"measurement": "MRT inf", "setting": "[4]", "result": 16.1, "unit": "h"}, {"measurement": "half-life", "setting": "[5]", "result": 9.93, "unit": "h"}, {"measurement": "Cmax", "setting": "[6]", "result": 5.76, "unit": "µg/mL"}, {"measurement": "AUC(0-inf)", "setting": "[7]", "result": 6.7, "unit": "µg·h/mL"}, {"measurement": "Cmax", "setting": "[8]", "result": 0.105, "unit": "µg/mL"}, {"measurement": "AUC(0-t) at 72 h", "setting": "[9]", "result": 4.89, "unit": "µg·h/mL"}, {"measurement": "AUC(0-inf)", "setting": "[10]", "result": 3.32, "unit": "µg·h/mL"}, {"measurement": "MRT inf", "setting": "[11]", "result": 5.49, "unit": "h"}, {"measurement": "Cmax", "setting": "[12]", "result": 2, "unit": "µg/mL"}, {"measurement": "AUC(0-inf)", "setting": "[13]", "result": 21, "unit": "µg·h/mL"}, {"measurement": "MRT last", "setting": "[14]", "result": 13.3, "unit": "h"}, {"measurement": "AUC(0-t) at 72 h", "setting": "[15]", "result": 0.745, "unit": "µg·h/mL"}, {"measurement": "AUC(0-inf)", "setting": "[16]", "result": 1.35, "unit": "µg·h/mL"}, {"measurement": "AUC(0-inf)", "setting": "[17]", "result": 2.41, "unit": "µg·h/mL"}, {"measurement": "MRT last", "setting": "[18]", "result": 10.6, "unit": "h"}, {"measurement": "MRT inf", "setting": "[19]", "result": 4.1, "unit": "h"}, {"measurement": "Tmax", "setting": "[20]", "result": 2, "unit": "h"}, {"measurement": "Cmax", "setting": "[21]", "result": 0.0621, "unit": "µg/mL"}, {"measurement": "MRT last", "setting": "[22]", "result": 21, "unit": "h"}, {"measurement": "MRT last", "setting": "[23]", "result": 24.9, "unit": "h"}, {"measurement": "MRT inf", "setting": "[24]", "result": 25.3, "unit": "h"}, {"measurement": "half-life", "setting": "[25]", "result": 22.6, "unit": "h"}, {"measurement": "Cmax", "setting": "[26]", "result": 0.18, "unit": "µg/mL"}, {"measurement": "MRT last", "setting": "[27]", "result": 9.03, "unit": "h"}, {"measurement": "MRT inf", "setting": "[28]", "result": 11.6, "unit": "h"}, {"measurement": "Tmax", "setting": "[29]", "result": 5.83, "unit": "h"}, {"measurement": "Cmax", "setting": "[30]", "result": 0.0372, "unit": "µg/mL"}, {"measurement": "mortality at 336 h", "setting": "[31]", "result": 60, "unit": "%"}, {"measurement": "LD50 at 336 h", "setting": "[32]", "result": 1550, "unit": "mg/kg"}]}
